Source: ChEMBL document CHEMBL4145455, “Design, synthesis and evaluation of novel phenyl propionamide derivatives as non-nucleoside hepatitis B virus inhibitors” (Eur J Med Chem, 2018)
pEC50, pIC50: −log10 of the molar value.

Columns and labels:
[1] = Cytotoxicity against human HepG2(2.2.15) cells assessed as reduction in cell viability after 72 hrs by MTT assay; assay type: cell-based
How it was run: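 Confluent HepG2 2.2.15 cells exposed to graded compound concentrations for 72 h alongside untreated controls on each plate; viability by MTT uptake, absorbance 490 nm relative to untreated cells; CC50 = concentration killing 50% of cells. Three replicates.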

Hepatitis B virus [2] = test: Antiviral activity against HBV infected in human HepG2(2.2.15) cells assessed as inhibition of viral DNA replication at 20 uM after 6 days by RT-PCR method relative to control; assay type: functional; details: HepG2 2.2.15, 144 h
How it was run: (§1)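 HepG2 2.2.15 cells (stable HBV genome; DMEM, 10% FBS, G418 0.38 mg/mL) seeded 2×10^5/well, recovered 24 h, then compound in assay medium (single 20 or 4 μM, or dose series for IC50), medium changed every 2 days; after 6 days HBV DNA extracted and quantified by real-time PCR. Mean ± SD, ≥3 independent experiments in duplicate.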

[3] = Selectivity index, ratio of CC50 for human HepG2(2.2.15) cells to IC50 for antiviral activity against HBV infected in human HepG2(2.2.15) cells assessed as inhibition of viral DNA replication; assay type: toxicity, cell-based; details: read-out: Ratio CC50/IC50
How it was run: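 SI calculated as CC50 (72 h MTT, HepG2 2.2.15) divided by IC50 for inhibition of HBV DNA replication measured by real-time PCR.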

Hepatitis B virus [4] = test: Antiviral activity against HBV infected in human HepG2(2.2.15) cells assessed as inhibition of viral DNA replication after 6 days by RT-PCR method; assay type: functional, organism-based; details: HepG2 2.2.15, 144 h; how it was run: as §1
Hepatitis B virus [5] = test: Antiviral activity against lamivudine/entecavir resistant HBV harboring reverse transcriptase L180M/M204V/T184L mutant infected in human […] cells assessed as inhibition of viral DNA replication at 1 uM after 72 hrs by RT-PCR method relative to control; assay type: functional
How it was run: (§2)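 HepG2 cells (not 2.2.15) were transiently transfected for 24 h with a plasmid carrying the rtL180M + rtM204V + rtT184L mutant HBV genome, alongside wild-type. After a PBS wash, cells received a single concentration (1, 10 or 100 µM) in fresh medium for 72 h. HBV DNA replicative intermediate was measured by real-time PCR and compared with the wild-type group.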

Hepatitis B virus [6] = test: Antiviral activity against HBV infected in human HepG2(2.2.15) cells assessed as inhibition of intracellular viral pregenomic RNA expression at 1 uM after 6 days by TRIzol reagent based RT-PCR method relative to control; assay type: functional; details: HepG2 2.2.15, 144 h
How it was run: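 HepG2 2.2.15 cells at 6×10^5 per well treated 6 days at 1 μM; total cellular RNA extracted and intracellular HBV pgRNA quantified by real-time PCR.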

[7] = Selectivity index, ratio of CC50 for human HepG2(2.2.15) cells to IC50 for antiviral activity against lamivudine/entecavir resistant HBV harboring reverse transcriptase L180M/M204V/T184L mutant infected in human HepG2(2.2.15) cells; assay type: toxicity, cell-based; details: read-out: Ratio CC50/IC50
How it was run: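 SI = CC50/IC50. CC50 comes from HepG2 2.2.15 cells grown to confluence and treated for 72 h, with MTT absorbance at 490 nm relative to untreated cells, in triplicate. IC50 comes from mutant-plasmid-transfected HepG2 cells treated for 72 h, with HBV DNA measured by real-time PCR.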

Protein P = biological target: T1, Protein P (Duck hepatitis B virus (strain Germany/DHBV-3) (DHBV), UniProt P0C691); test: (§3) Inhibition of DHBV reverse transcriptase polymerase activity expressed in reticulocyte system assessed as reduction in elongation of viral minus strand DNA in presence of [alpha32P]DNA
T1 sequence (P0C691 whole entry): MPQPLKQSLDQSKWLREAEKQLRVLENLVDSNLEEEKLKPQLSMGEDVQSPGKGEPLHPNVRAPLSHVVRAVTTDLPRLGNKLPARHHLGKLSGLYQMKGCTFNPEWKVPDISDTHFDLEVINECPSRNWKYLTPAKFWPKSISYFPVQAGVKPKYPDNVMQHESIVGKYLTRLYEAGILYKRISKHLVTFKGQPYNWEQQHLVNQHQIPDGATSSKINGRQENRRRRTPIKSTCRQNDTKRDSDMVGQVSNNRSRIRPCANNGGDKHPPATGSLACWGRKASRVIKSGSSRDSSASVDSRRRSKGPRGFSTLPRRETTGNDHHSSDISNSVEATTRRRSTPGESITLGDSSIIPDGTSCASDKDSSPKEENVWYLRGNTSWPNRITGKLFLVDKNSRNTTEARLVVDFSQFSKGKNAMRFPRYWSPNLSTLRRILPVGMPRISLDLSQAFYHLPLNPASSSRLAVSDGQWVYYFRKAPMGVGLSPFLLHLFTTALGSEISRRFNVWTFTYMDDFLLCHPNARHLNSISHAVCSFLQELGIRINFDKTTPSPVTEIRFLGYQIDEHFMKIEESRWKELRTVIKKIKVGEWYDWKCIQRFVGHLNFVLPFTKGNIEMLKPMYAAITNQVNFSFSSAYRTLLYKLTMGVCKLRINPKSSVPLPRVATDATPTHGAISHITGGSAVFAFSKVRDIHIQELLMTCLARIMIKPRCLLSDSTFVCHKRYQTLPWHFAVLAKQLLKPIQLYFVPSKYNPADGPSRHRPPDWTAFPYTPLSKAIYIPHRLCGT
How it was run: (§4)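 DHBV polymerase expressed in vitro in reticulocyte lysate; reverse transcriptase activity followed as [α32P]-dNTP incorporation into viral minus-strand DNA, with or without increasing inhibitor concentrations.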

[8] = biological target: T2, Protein P (Duck hepatitis B virus (strain Germany/DHBV-3) (DHBV)) (UniProt P0C691); test: as §3; how it was run: as §4
T2 sequence (whole entry): T1 sequence (P0C691 whole entry)

Hepatitis B virus [9] = test: Antiviral activity against lamivudine/entecavir resistant HBV harboring reverse transcriptase L180M/M204V/T184L mutant infected in human […] after 72 hrs by RT-PCR method; assay type: functional, organism-based
How it was run: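 HepG2 cells (2×10^5 per well) were plated, incubated overnight, then transiently transfected for 24 h with a plasmid carrying the full HBV genome with rtL180M + rtM204V + rtT184L. Medium was discarded, cells washed with PBS, then treated across a dose range in fresh medium for 72 h. Intracellular HBV DNA replicative intermediate was quantified by real-time PCR. IC50 is 50% inhibition of DNA replication.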

Hepatitis B virus [10] = test: Antiviral activity against HBV infected in human […] cells assessed as inhibition of viral DNA replication at 1 uM after 72 hrs by RT-PCR method relative to control; assay type: functional
How it was run: (§5)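 HepG2 cells (2×10^5/well) transfected overnight-plated, 24 h with plasmid carrying wild-type or rtL180M+rtM204V+rtT184L resistant HBV; after PBS wash, fresh medium with lamivudine 100 μM, entecavir 10 μM, or test compounds 1 μM (one at 10 μM) for 72 h; replicative intermediate HBV DNA measured by real-time PCR.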

Hepatitis B virus [11] = test: Antiviral activity against HBV infected in human […] at 10 uM after 72 hrs by RT-PCR method relative to control; assay type: functional; how it was run: as §5
Hepatitis B virus [12] = test: Antiviral activity against lamivudine/entecavir resistant HBV harboring reverse transcriptase L180M/M204V/T184L mutant infected in human […] at 10 uM after 72 hrs by RT-PCR method relative to control; assay type: functional; how it was run: as §2
Hepatitis B virus [13] = test: Antiviral activity against HBV infected in human HepG2(2.2.15) cells assessed as inhibition of viral DNA replication at 4 uM after 6 days by RT-PCR method relative to control; assay type: functional; details: HepG2 2.2.15, 144 h; how it was run: as §1
Hepatitis B virus [14] = test: Antiviral activity against HBV assessed as inhibition of viral DNA replication; assay type: functional, organism-based
How it was run: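 HepG2 cells transiently transfected with wild-type HBV genome, or the rtL180M+rtM204V+rtT184L lamivudine/entecavir-resistant mutant, for 24 h, washed, then exposed in dose-dependent manner; after 72 h HBV DNA replicative intermediate extracted and quantified by real-time PCR. IC50 = concentration giving 50% inhibition of DNA replication; mean ± SD of at least three independent experiments, duplicate measurements.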

Row | pIC50 (Hepatitis B virus [4]) | SMILES | CC50 at 72 h [1] [µM] | inhibition at 20 µM (Hepatitis B virus [2]) [%] | selectivity ratio [3] | also measured
1 | – | O=C(N[C@@H](Cc1ccc(O)cc1)C(=O)N1CCCCC1)c1ccccc1 | > 100 | 19.5 | – | –
2 | – | CN(C)CCOc1ccc(C[C@H](NC(=O)c2ccccc2)C(=O)N2CCOCC2)cc1 | > 100 | 24.9 | – | –
3 | 5.41 | O=C(N[C@H](CO)Cc1ccccc1)/C(NC(=O)c1ccccc1)=C(/Br)c1ccccc1 | > 100 | 77.6 | > 25.9 | –
4 | 5.26 | N#Cc1ccc(/C(Br)=C(/NC(=O)c2ccccc2)C(=O)N[C@H](CO)Cc2ccccc2)cc1 | > 100 | 75.1 | 18.2 | –
5 | – | CN(C)CCOc1ccc(C[C@H](NC(=O)c2ccccc2)C(=O)N2CCCCC2)cc1 | > 100 | 51.6 | – | –
6 | 5.35 | O=C(N[C@H](CO)Cc1ccccc1)/C(NC(=O)c1ccccc1)=C(/Br)c1ccc(Br)cc1 | > 100 | 73.1 | > 22.5 | –
7 | 5.14 | O=C(N[C@H](CO)Cc1ccccc1)/C(NC(=O)c1ccccc1)=C(/Br)c1ccccc1Br | > 100 | 76.6 | > 13.8 | –
8 | – | CCN(CC)C(=O)[C@H](Cc1ccc(OCCN(C)C)cc1)NC(=O)c1ccccc1 | > 100 | 17.5 | – | –
9 | – | C=C1[C@H](CO)[C@@H](O)C[C@@H]1n1cnc2c(=O)[nH]c(N)nc21 [ENTECAVIR] | – | – | – | inhibition at 10 µM (Hepatitis B virus [11]): 95.7%; inhibition at 10 µM (Hepatitis B virus [12]): 17.9%
10 | – | O=C(N[C@H](CO)Cc1ccccc1)/C(=C\c1ccc(Br)cc1)NC(=O)c1ccccc1 | 72.7 | – | – | inhibition at 4 µM (Hepatitis B virus [13]): 39%
11 | – | O=C(N[C@H](CO)Cc1ccccc1)/C(=C\c1ccccc1Cl)NC(=O)c1ccccc1 | > 100 | 29.8 | – | –
12 | – | CN(C)CCOc1ccc(/C=C(/NC(=O)c2ccccc2)C(=O)N[C@H](CO)Cc2ccccc2)cc1 | > 100 | 37.5 | – | –
13 | – | CN(C)CCOc1ccc(C[C@H](NC(=O)c2ccccc2)C(=O)N2CCCC2)cc1 | > 100 | 47.6 | – | –
14 | 5.73 | O=C(N[C@H](CO)Cc1ccccc1)/C(NC(=O)c1ccccc1)=C(/Br)c1ccccc1Cl | 66.7 | 80.2 | 35.5 | –
15 | – | O=C(N[C@H](CO)Cc1ccccc1)/C(=C\c1ccccc1Br)NC(=O)c1ccccc1 | > 100 | 26.2 | – | –
16 | – | CN(C)CCOc1ccc(C[C@H](NC(=O)c2ccccc2)C(=O)N[C@H](CO)Cc2ccccc2)cc1 | > 100 | 69.2 | – | –
17 | – | O=C(N[C@H](CO)Cc1ccccc1)/C(=C\c1ccc(O)cc1)NC(=O)c1ccccc1 | > 100 | 24.9 | – | –
18 | – | O=C(N[C@@H](Cc1ccccc1)C(=O)N1CCCCC1)c1ccccc1 | > 100 | 42.3 | – | –
19 | – | Cc1cccc(/C=C(/NC(=O)c2ccccc2)C(=O)N[C@H](CO)Cc2ccccc2)c1 | > 100 | 15.8 | – | –
20 | – | CC(=O)OC[C@H](Cc1ccccc1)NC(=O)[C@H](Cc1ccccc1)NC(=O)c1ccccc1 | > 100 | 60.6 | – | pIC50 (Hepatitis B virus [14]): 4.95
21 | 5.61 | O=C(N[C@H](CO)Cc1ccccc1)/C(NC(=O)c1ccccc1F)=C(/Br)c1ccccc1 | > 100 | 76.4 | 41 | –
22 | – | N#Cc1ccc(/C=C(/NC(=O)c2ccccc2)C(=O)N[C@H](CO)Cc2ccccc2)cc1 | > 100 | 10.2 | – | –
23 | – | O=C(N[C@H](CO)Cc1ccccc1)/C(=C\c1ccccc1)NC(=O)c1ccccc1F | > 100 | 51.4 | – | –

Row | SMILES | pIC50 (Hepatitis B virus [4]) | CC50 at 72 h [1] [µM] | inhibition at 20 µM (Hepatitis B virus [2]) [%] | selectivity ratio [3] | also measured
24 | Cc1cccc(/C(Br)=C(/NC(=O)c2ccccc2)C(=O)N[C@H](CO)Cc2ccccc2)c1 | 6.34 | > 100 | 87.6 | > 217 | inhibition at 1 µM (Hepatitis B virus [5]): 65.9%; inhibition at 1 µM (Hepatitis B virus [6]): 49.4%; selectivity ratio [7]: > 130; pEC50 (Protein P): 4.47; inhibition [8]: Dose-dependent effect; pIC50 (Hepatitis B virus [9]): 6.11; inhibition at 1 µM (Hepatitis B virus [10]): 61.4%
25 | CN(C)CCOc1ccc(/C(Br)=C(/NC(=O)c2ccccc2)C(=O)N[C@H](CO)Cc2ccccc2)cc1 | 6.85 | 21.4 to 28.7 | – | 153 | inhibition at 1 µM (Hepatitis B virus [5]): 80.1%; inhibition at 4 µM (Hepatitis B virus [13]): 99.5%; selectivity ratio [7]: 89.7; pIC50 (Hepatitis B virus [9]): 6.49; inhibition at 1 µM (Hepatitis B virus [10]): 79.6%
26 | O=C(N[C@H](CO)Cc1ccccc1)/C(NC(=O)c1ccccc1)=C(/Br)c1ccc(O)cc1 | 5.70 | 34.3 to 39 | – | 19.5 | inhibition at 1 µM (Hepatitis B virus [5]): 43.2%; inhibition at 4 µM (Hepatitis B virus [13]): 63.2%; selectivity ratio [7]: 11.6; pIC50 (Hepatitis B virus [9]): 5.53; inhibition at 1 µM (Hepatitis B virus [10]): 34.8%
